Hits are enriched below; roughly 3.8% of the tested compounds scored in any of these assays.
Kir21 inh – inhibitors of mouse Kir2.1 inward-rectifier potassium channel; HEK293-Kir2.1, FluxOR thallium flux fluorescence; stronger effect = lower value; AID 1672, 2009; B-score at 10 µM; Inward rectifier potassium channel 2 (Mus musculus), P35561; 310,000 compounds, 0.85% hits;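 active = fluorescence ratio B-score at or below minus 3 SD of library scores, with starting-brightness B-score within 2 SD, cut at about -4.2 in these data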;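 note: channel flux triggered by added potassium and thallium sulfate stimulus; B-score of peak minus minimum fluorescence over baseline after thallium stimulus; more negative B-score means stronger Kir2.1 block with less thallium influx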
Target sequence (P35561 whole entry, looked up): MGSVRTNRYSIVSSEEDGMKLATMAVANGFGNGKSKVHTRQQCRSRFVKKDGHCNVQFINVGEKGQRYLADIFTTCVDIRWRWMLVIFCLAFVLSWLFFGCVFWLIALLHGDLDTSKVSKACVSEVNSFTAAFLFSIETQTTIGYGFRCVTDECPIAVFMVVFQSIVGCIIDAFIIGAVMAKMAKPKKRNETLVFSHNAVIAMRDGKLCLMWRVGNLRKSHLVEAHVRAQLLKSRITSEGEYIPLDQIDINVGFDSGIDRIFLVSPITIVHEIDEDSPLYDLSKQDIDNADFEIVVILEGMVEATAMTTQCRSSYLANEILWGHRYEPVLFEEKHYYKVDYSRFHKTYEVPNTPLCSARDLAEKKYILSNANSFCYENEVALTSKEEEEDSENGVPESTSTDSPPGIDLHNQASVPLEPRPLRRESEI
KCNK3 block – human KCNK3 channel inhibitors, primary screen, CHO cells, FluxOR thallium flux, B-score; B-score at 10 µM; 340,000 compounds, 0.84% hits; Potassium channel subfamily K member 3 (Homo sapiens), O14649; AID 602410, 2012; FluxOR fluorescence; stronger effect = lower value;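 active = B-score under library mean minus 4 SD, starting fluorescence ratio at most library mean plus 5 SD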;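 note: more negative B-score means stronger inhibition of thallium flux through KCNK3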
hERG rescue – hERG rescue from dofetilide block, primary screen, cell-based, CHO-hERG, FluxOR thallium flux, dofetilide IC70; Voltage-gated inwardly rectifying potassium channel KCNH2 (Homo sapiens), Q12809; dofetilide IC70 present; activation (rescue from dofetilide block), less the hit threshold, % at 10 µM; 310,000 compounds, 0.51% hits; AID 1511, 2009;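 active = activation above the mean of controls blocked by dofetilide plus 5 SD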;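 note: thallium influx through hERG after potassium depolarization seen as dye fluorescence rise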
KCNQ1 block – inhibitors of human KCNQ1 channel, primary screen, cell-based, thallium flux, high-throughput; CHO-K1 KCNQ1, FluxOR thallium flux fluorescence; stronger effect = higher value; B-score at 10 µM; 310,000 compounds, 1.3% hits;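 active = compounds whose thallium flux B-score, printed positive for inhibition, exceeds three library SD while starting fluorescence stays within three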;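 note: channel opened by potassium depolarization with thallium stimulus after 20 min compound exposure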
KCNK9 inh – KCNK9 potassium channel inhibitors, primary screen, HEK293 cells, thallium flux; B-score at 10 µM; Potassium channel subfamily K member 9 (Homo sapiens), Q9NPC2; 310,000 compounds, 1.2% hits; FluxOR thallium flux fluorescence; stronger effect = lower value;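 active = ratio B-score over 3 SD below the library mean, with starting fluorescence within 5 SD of its mean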;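 note: negative B-score means less thallium flux so channel inhibition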
KCNQ1 act – potentiators or activators of KCNQ1 channel, primary screen, cell-based, thallium flux, high-throughput; Potassium voltage-gated channel subfamily KQT member 1 (Homo sapiens), P51787; CHO-K1 KCNQ1, thallium flux FluxOR fluorescence; stronger effect = higher value; B-score at 10 µM; 310,000 compounds, 0.35% hits; AID 2648, 2010;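 active = fluorescence ratio B-score, a plate-corrected score, at least three library SD, with initial intensity B-score within 5 SD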
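Test system: CHO-K1 cells stably expressing KCNQ1 / Medium: assay buffer / Also added: depolarizing K+/Tl+ stimulus, K2SO4 and Tl2SO4 each 12.5 mM in 5x stock / Incubation: 90 min dye loading and 20 min compound exposure, both at room temperature / Signal: thallium influx via FluxOR fluorescence, kinetic imaging / Evaluation: B score of baseline-normalized fluorescence ratio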
KCNQ1 inh valid – KCNQ1 potassium channel inhibitors, confirmation, cell-based, Tl flux, duplicate | shares compounds with KCNQ1 block | KCNQ1 cell line, FluxOR thallium flux fluorescence | inhibition, % at 10 µM | 1,600 compounds, 93% hits;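 active = primary screen active, with duplicate mean exceeding buffer control mean plus 3 SD of buffer wells, cut at about 28% in these data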
CHO Tl flux – thallium flux effects in parental CHO cells, counter-screen for KCNQ1 inhibitor project, cell-based, Tl flux; fluorescence ratio (Tl flux) at 10 µM; shares compounds with KCNQ1 block; 1,600 compounds, 21% hits; parental CHO-K1, FluxOR thallium flux fluorescence ratio; stronger effect = lower value; zero means no signal rise above baseline; AID 588366, 2011;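 active = mean of duplicate thallium-flux fluorescence ratios in parental host cells more than 5 SD below the buffer control mean, cut at about 0.38 in these data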;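 note: ratio is peak minus minimum fluorescence divided by baseline fluorescence; actives read low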
KCNQ1 ephys val – KCNQ1 channel inhibitors, confirmation, orthogonal assay, cell-based, automated electrophysiology; shares compounds with KCNQ1 block; calls only at 10 µM; KCNQ1-CHO cells, automated patch clamp current; 490 compounds, 20% hits;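 active = KCNQ1 current drop exceeding 3 SD of negative control wells, seen in both duplicate runs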;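 note: steady state current during a 2 s step from -80 to +40 mV; negative values mean current inhibition and positive values mean potentiation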
KCNQ2 spec – KCNQ2 channel inhibition, selectivity assay for KCNQ1 inhibitor project, cell-based; shares compounds with KCNQ1 block; KCNQ2 cells, FluxOR thallium flux fluorescence; inhibition, % at 10 µM; 1,600 compounds, 71% hits; AID 651746, 2012;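 active = mean percent inhibition of the KCNQ2 thallium signal more than 5 SD above the buffer-only control wells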;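 note: KCNQ2 expressed in CHO cells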
KCNQ1-KCNE1 inh – KCNQ1/KCNE1 channel inhibition, selectivity assay for KCNQ1 inhibitor project, CHO-K1 cells, thallium flux, FluxOR. shares compounds with KCNQ1 block. FluxOR thallium flux fluorescence. inhibition, % at 10 µM. 1,600 compounds, 77% hits. AID 652147, 2013;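 active = mean percent inhibition of duplicate wells above the buffer-only control mean plus 3 SD of those controls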
A number is an active result; n = inactive; x = no result given; + = active, no number.

SMILES	Kir21 inh	KCNK3 block	hERG rescue	KCNQ1 block	KCNK9 inh	KCNQ1 act	KCNQ1 inh valid	CHO Tl flux	KCNQ2 spec	KCNQ1-KCNE1 inh	others
c1ccc(-c2nnc3ccc(N4CCCC4)nn23)cc1	n	n	n	n	n	n	x	x	x	x
O=C(CC1C(=O)N(c2ccccc2)C(=S)N1c1ccccc1)c1ccc(Br)cc1 (stereo not given)	n	n	n	6	n	n	65.0	n	97.0%	68.5%
CCN(CC(=O)Nc1cc(S(=O)(=O)N2CCOCC2)ccc1C)Cc1ccccc1	n	n	n	n	n	n	x	x	x	x
COc1ccccc1NC(=O)C(Sc1ccccc1)c1ccccc1 (stereo not given)	n	n	n	10	n	n	83.5	n	112.3%	88.5%
COc1ccc(OCCSc2ncccn2)cc1	n	n	n	n	n	n	x	x	x	x
c1ccc2c(c1)ncn2CCCCOc1ccc2c(c1)CCC2	n	n	n	7	n	n	118	n	91%	82%	KCNQ1 ephys val=n
COc1ccc(C(=O)COC(=O)C(CC(C)C)N2C(=O)c3ccccc3C2=O)cc1 (stereo not given)	n	n	n	n	n	n	x	x	x	x
CCN1C(=O)c2cccc3c(N)ccc(c23)C1=O	n	n	n	24	n	n	+	0.011	n	n
Cc1ccc(S(=O)(=O)N2CCCC(C(=O)NCc3ccccc3F)C2)cc1 (stereo not given)	n	n	n	n	n	n	x	x	x	x
c1ccc2c(-c3nc(C4CCCCC4)no3)cc(-c3ccncc3)nc2c1	n	n	n	7	n	n	84	n	93%	79%
Cn1cc(CNCc2ccc(OC(F)(F)F)cc2)c(-c2ccc3c(c2)OCCO3)n1	n	n	n	10	n	n	124.0	n	111.7%	60.0%	KCNQ1 ephys val=n
CC1CCCC(NC(=S)Nc2cccc(S(=O)(=O)N(C)C)c2)C1C (stereo not given)	n	n	n	8	n	n	35.0	n	n	n
Cc1cc(OCC(=O)Nc2ccncc2)ccc1Br	n	n	n	13	n	n	71.5	n	n	n
Nc1nc(Cl)cc(N2CCC(c3cc(-c4ccc(Cl)cc4Cl)n[nH]3)CC2)n1	n	n	n	6	n	n	136	0.37	113%	174%
O=[N+]([O-])c1cccc(C2(O)COc3ccccc3O2)c1 (stereo not given)	n	n	n	n	n	n	x	x	x	x
CCC(C)c1c(N)n(S(=O)(=O)c2ccc(C)cc2)oc1=O (stereo not given)	x	n	x	x	x	x	x	x	x	x
CC(C)N1CCc2c(sc(NC(=S)NC(=O)c3ccccc3)c2C#N)C1	n	n	n	7	n	n	n	n	n	48%
CCC1(CC)Cc2ccccc2-c2nc(-c3ccccc3)oc(=O)c21	n	n	n	7	n	n	60	n	103%	91%
O=C(CCn1c(=O)oc2ccccc21)Nc1cccc([N+](=O)[O-])c1	n	n	n	n	n	n	x	x	x	x
CCc1nc(C)cn1S(=O)(=O)c1ccc(Cl)c(Cl)c1Cl	n	n	n	n	n	n	x	x	x	x
O=C(CN1C2=NCCN2c2ccccc21)C12CC3CC(CC(C3)C1)C2	n	n	n	11	n	n	70	n	74%	40%
O=C(COC(=O)Cc1ccccc1[N+](=O)[O-])NCC1CCCCC1	n	n	n	n	n	n	x	x	x	x
Cc1cc(C(=O)Nc2sc3c(c2C#N)CCC(C)C3)no1 (stereo not given)	n	n	n	n	n	n	x	x	x	x
CCCCNc1ccc2c3c(cccc13)C(=O)N(CCCC)C2=O	n	n	n	24	n	n	+	0.011	n	n
C=CCn1c(SCc2ccc(C#N)cc2)nnc1-c1ccc(C)cc1	n	n	n	n	n	n	x	x	x	x
SMILES	Kir21 inh	KCNK3 block	hERG rescue	KCNQ1 block	KCNK9 inh	KCNQ1 act	KCNQ1 inh valid	CHO Tl flux	KCNQ2 spec	KCNQ1-KCNE1 inh	others
c1ccc2c(c1)OCCOCCOCCOCCOCCOc1ccccc1OCCOCCOCCO2	n	n	n	8	n	n	80.0	n	64.3%	60.5%
COc1cc(OC)cc(C(=O)NNC(=O)c2ccc(S(=O)(=O)N3CC(C)OC(C)C3)cc2)c1 (stereo not given)	n	n	n	n	n	n	x	x	x	x
CN1CCN(C2=Cc3ccc(Cl)cc3Sc3ccc(F)cc32)CC1	n	n	n	6	n	n	173	n	116%	188%	KCNQ1 ephys val=n
CC(C)(C)c1cc(NCc2ccccn2)n2ncc(-c3ccccc3)c2n1	n	n	n	7	n	n	72	n	n	61%
Cc1nccc(-c2cccc(NC(=O)Nc3ccc(Cl)cc3)c2)n1	n	n	n	8	n	n	92.5	n	67.0%	72.5%	KCNQ1 ephys val=n
CC(NC(=O)Nc1ccc(Br)cc1)C(C)(C)C (stereo not given)	n	n	n	8	n	n	60.0	n	69.0%	66.0%
CC(C)c1cc(C(=O)N2CCN(C(c3ccccc3)c3ccccc3)CC2)no1	n	n	n	7	-7.9	n	108	n	103%	110%	KCNQ1 ephys val=n
CC(NC(=O)c1ccc(OC2CCN(Cc3ccccn3)CC2)cc1)c1ccccc1 (stereo not given)	n	n	n	n	n	n	x	x	x	x
COc1ccc(OCC(=O)Nc2cccc(OC)c2)cc1	n	n	n	n	n	n	x	x	x	x

Assay outcomes deposited in PubChem BioAssay by Johns Hopkins Ion Channel Center.
